Test results as given in ChEMBL document CHEMBL2321684, “Novel hybrids of optically active ring-opened 3-n-butylphthalide derivative and isosorbide as potential anti-ischemic stroke agents” (J Med Chem, 2013).
Structures can show the parent of a compound that is named as a salt. Active and inactive are the calls of the source. No cut-off for these calls is given here.

Key:
[1] = Antiplatelet aggregation activity in rabbit platelets assessed as inhibition of ADP-induced platelet aggregation incubated for 5 mins prior to ADP-challenge measured within 5 mins by Born's turbidimetric analysis; assay type: functional, cell-based; conditions: Oryctolagus cuniculus
[2] = Antiplatelet aggregation activity in rabbit platelets assessed as inhibition of arachidonic acid-induced platelet aggregation incubated for 5 mins prior to arachidonic acid-challenge measured within 5 mins by Born's turbidimetric analysis; assay type: functional, cell-based; conditions: Oryctolagus cuniculus
Outline: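 Rabbit citrated PRP was adjusted to 400−450 × 10⁹ platelets/L and preincubated for 5 min at 37 °C with vehicle DMSO or compound at 0.1−1.6 mM (at least five concentrations). Aggregation was induced with arachidonic acid (0.33 mM, per the methods text). Maximum aggregation rate was recorded over 5 min by Born's turbidimetry, and IC₅₀ was derived from inhibition versus vehicle (mean ± SD).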

[3] = Antiplatelet aggregation activity in rabbit platelets assessed as inhibition of ADP-induced platelet aggregation at 1 mM incubated for 5 mins prior to ADP-challenge measured within 5 mins by Born's turbidimetric analysis relative to control; assay type: functional; conditions: Oryctolagus cuniculus
Outline: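 Rabbit carotid blood was citrated (3.8%, 9:1). PRP was adjusted with PPP to 400−450 × 10⁹ platelets/L. PRP was preincubated with compound or DMSO for 5 min at 37 °C, then aggregation was induced with ADP at 10 μM. Maximum aggregation rate was recorded over 5 min using Born's turbidimetry. Inhibition % was calculated versus vehicle; n = 6, mean ± SD.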

Mus musculus = experiment: Antithrombotic activity in Swiss ICR mouse assessed as inhibition of collagen/adrenaline-induced acute systemic vascular thromboembolism at 160 mg/kg, po administered for 7 days prior to collagen/adrenaline-challenge measured up to 15 mins relative to control; assay type: functional, organism-based; set-up: dose 160 mg/kg
Outline: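 Male Swiss ICR mice (30−35 g), n = 15 per group, dosed by gavage daily for 7 days in DMSO vehicle. Two hours after the last dose, mice received collagen (0.21 mg/kg) plus adrenaline (44.5 μg/kg) iv. Survival was monitored for 15 min and reported as % surviving.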

Structure (SMILES) | IC50 [1] [µM] | IC50 [2] [µM] | inhibition at 1000 µM [3] [%] | Activity (Mus musculus)
CCCC[C@H](OC(=O)CN1CCOCC1)c1ccccc1C(=O)O[C@H]1CO[C@H]2[C@@H]1OC[C@H]2OC(=O)c1ccccc1[C@H](CCCC)OC(=O)CN1CCOCC1 | 450 | 320 | – | –
CCCC[C@@H](OC(=O)CN1CCN(C)CC1)c1ccccc1C(=O)O[C@H]1CO[C@H]2[C@@H]1OC[C@H]2OC(=O)c1ccccc1[C@@H](CCCC)OC(=O)CN1CCN(C)CC1 | 360 | 270 | – | –
CCCC[C@H](OC(=O)CN1CCN(C)CC1)c1ccccc1C(=O)O[C@@H]1CO[C@H]2[C@@H]1OC[C@@H]2O[N+](=O)[O-] | – | – | 6.94 | –
Clc1ccccc1CN1CCc2sccc2C1 [TICLOPIDINE HYDROCHLORIDE] | 360 | – | – | –
O[C@@H]1CO[C@H]2[C@@H]1OC[C@@H]2O [ISOSORBIDE] | 1350 | 1680 | 6.94 | –
CCCC[C@H](OC(=O)CN1CCN(CCO)CC1)c1ccccc1C(=O)O[C@H]1CO[C@H]2[C@@H]1OC[C@H]2OC(=O)c1ccccc1[C@H](CCCC)OC(=O)CN1CCN(CCO)CC1 | 490 | 360 | – | –
CCCC[C@@H](OC(=O)CN1CCN(CCO)CC1)c1ccccc1C(=O)O[C@H]1CO[C@H]2[C@@H]1OC[C@H]2OC(=O)c1ccccc1[C@@H](CCCC)OC(=O)CN1CCN(CCO)CC1 | 750 | 630 | – | –
CCCC[C@@H](OC(C)=O)c1ccccc1C(=O)O[C@H]1CO[C@H]2[C@@H]1OC[C@H]2OC(=O)c1ccccc1[C@@H](CCCC)OC(C)=O | 710 | 570 | – | –
CCCC[C@H](OC(=O)CN1CCN(C)CC1)c1ccccc1C(=O)O[C@@H]1CO[C@H]2[C@@H]1OC[C@@H]2O | – | – | 6.94 | –
CCCC[C@H](OC(=O)CN1CCN(C)CC1)c1ccccc1C(=O)O[C@H]1CO[C@H]2[C@@H]1OC[C@H]2O[N+](=O)[O-] | – | – | 6.94 | –
CCCC[C@@H](OC(=O)CN1CCCC1)c1ccccc1C(=O)O[C@H]1CO[C@H]2[C@@H]1OC[C@H]2OC(=O)c1ccccc1[C@@H](CCCC)OC(=O)CN1CCCC1 | 1000 | 910 | – | –
CCCC[C@H](OC(C)=O)c1ccccc1C(=O)O[C@H]1CO[C@H]2[C@@H]1OC[C@H]2OC(=O)c1ccccc1[C@H](CCCC)OC(C)=O | 330 | 210 | – | –
CCCC[C@H](OC(=O)CN1CCCC1)c1ccccc1C(=O)O[C@H]1CO[C@H]2[C@@H]1OC[C@H]2OC(=O)c1ccccc1[C@H](CCCC)OC(=O)CN1CCCC1 | 800 | 640 | – | –
CC(=O)Oc1ccccc1C(=O)O [ASPIRIN] | – | 140 | – | Active
CCCC[C@H](OC(=O)CN1CCN(C)CC1)c1ccccc1C(=O)O[C@H]1CO[C@H]2[C@@H]1OC[C@H]2O | – | – | 6.94 | –
CCCC[C@H](OC(=O)CN1CCN(C)CC1)c1ccccc1C(=O)O | – | – | 6.94 | –
CCCC[C@@H](OC(=O)CN1CCOCC1)c1ccccc1C(=O)O[C@H]1CO[C@H]2[C@@H]1OC[C@H]2OC(=O)c1ccccc1[C@@H](CCCC)OC(=O)CN1CCOCC1 | 940 | 800 | – | –
